Calls of active or inactive are those of the source. The calls are words filed in the database; no cut-off is given here.
Assays:
[1] = molecular target: Glutathione S-transferase P (Homo sapiens) (UniProt P09211); assay: Inhibition of recombinant human N-terminal His-tagged GSTP1 (1 to 210 residues) expressed in Escherichia coli at 100 uM using reduced GSH as substrate measured after 0.5 hrs by CDNB assay
Outline: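 GSTP catalytic activity followed via GSH–CDNB conjugation, read as absorbance at 340 nm specific to the conjugate. Compounds tested up to 100 μM.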

[2] = molecular target: Glutathione S-transferase P (Homo sapiens) (UniProt P09211); assay: Induction of GSTP1 degradation in human HeLa cells at 40 to 80 uM measured after 3 hrs by Western blot analysis; assay type: cell-based; details: dose 40-80 µM
Outline: (§1)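 GSTP protein in whole-cell lysates, detected by Western blot with specific antibodies after 3 h compound exposure. HeLa (high GSTP expression) treated at 40 or 80 μM or over a dose range; A549 and HT1080 cells (high or medium GSTP) also tested. Blots representative of three independent experiments.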

[3] = molecular target: Glutathione S-transferase P (Homo sapiens) (UniProt P09211); assay: Induction of GSTP1 degradation in human A549 cells at 40 to 80 uM measured after 3 hrs by Western blot analysis; assay type: cell-based; details: dose 40-80 µM; outline: as §1
[4] = molecular target: Glutathione S-transferase P (Homo sapiens) (UniProt P09211); assay: Induction of GSTP1 degradation in human HT-1080 cells at 40 to 80 uM measured after 3 hrs by Western blot analysis; assay type: cell-based; details: dose 40-80 µM; outline: as §1
[5] = molecular target: Glutathione S-transferase P (Homo sapiens) (UniProt P09211); assay: Induction of GSTP1 degradation in human HeLa cells at 5 to 80 uM measured after 3 hrs by Western blot analysis; assay type: cell-based; details: dose 5-80 µM; outline: as §1
[6] = molecular target: Glutathione S-transferase P (Homo sapiens) (UniProt P09211); assay: Induction of GSTP1 degradation in human HeLa cells at 80 uM measured after 3 hrs by Western blot analysis; assay type: cell-based; outline: as §1
HeLa [7] = assay: Induction of reactive oxygen species generation in human HeLa cells at 80 uM measured after 3 hrs by DCFH-DA staining based fluorescence laser confocal microscopic analysis; assay type: functional, cell-based
Outline: (§2)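 HeLa cells loaded with DCFH-DA fluorescent ROS probe after treatment at the indicated concentrations. Fluorescence read at Ex/Em 488/525 by laser confocal microscopy. Rosup 50 μg/mL served as positive control.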

HeLa [8] = assay: Induction of apoptosis in human HeLa cells assessed as early apoptotic cells at 80 uM measured after 3 hrs by Annexin V-FITC/propidium iodide staining based flow cytometry (reference value: 4.37%); assay type: functional
HeLa [9] = assay: Induction of apoptosis in human HeLa cells assessed as viable cells at 80 uM measured after 3 hrs by Annexin V-FITC/propidium iodide staining based flow cytometry (reference value: 91.43%); assay type: functional; details: read-out: Activity
HeLa [10] = assay: Induction of apoptosis in human HeLa cells assessed as late apoptotic cells at 80 uM measured after 3 hrs by Annexin V-FITC/propidium iodide staining based flow cytometry (reference value: 3.59%); assay type: functional
HeLa [11] = assay: Induction of apoptosis in human HeLa cells assessed as necrotic cells at 80 uM measured after 3 hrs by Annexin V-FITC/propidium iodide staining based flow cytometry (reference value: 0.61%); assay type: functional
HeLa [12] = assay: Induction of apoptosis in human HeLa cells measured after 3 hrs by Annexin V-FITC/propidium iodide staining based flow cytometry; assay type: functional, cell-based
[13] = molecular target: Glutathione S-transferase P (Homo sapiens) (UniProt P09211); assay: Induction of GSTP1 degradation in human HeLa cells assessed as increase in JNK phosphorylation at 5 to 80 uM measured after 3 hrs by Western blot analysis; assay type: cell-based; details: dose 5-80 µM
Outline: (§3)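 HeLa cells exposed to compound for 3 h. Total cell lysates probed by Western blot with specific antibodies for phospho-JNK, phospho-c-Jun and total JNK. Total JNK bands quantified by densitometry. Representative of three independent experiments.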

HeLa [14] = assay: Induction of apoptosis in human HeLa cells assessed as early apoptotic cells at 40 uM measured after 3 hrs by Annexin V-FITC/propidium iodide staining based flow cytometry (reference value: 4.37%); assay type: functional
HeLa [15] = assay: Induction of apoptosis in human HeLa cells assessed as viable cells at 40 uM measured after 3 hrs by Annexin V-FITC/propidium iodide staining based flow cytometry (reference value: 91.43%); assay type: functional; details: read-out: Activity
HeLa [16] = assay: Induction of apoptosis in human HeLa cells assessed as necrotic cells at 40 uM measured after 3 hrs by Annexin V-FITC/propidium iodide staining based flow cytometry (reference value: 0.61%); assay type: functional
[17] = molecular target: Glutathione S-transferase P (Homo sapiens) (UniProt P09211); assay: Induction of GSTP1 degradation in human HeLa cells measured after 3 hrs in presence of protein synthesis inhibitor cycloheximide by Western blot analysis; assay type: cell-based
Outline: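 HeLa cells pretreated with cycloheximide, then exposed to compound over a dose range for 3 h. GSTP in total lysates read by Western blot with specific antibodies. Blots representative of three independent experiments.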

[18] = molecular target: Glutathione S-transferase P (Homo sapiens) (UniProt P09211); assay: Induction of GSTP1 degradation in human HeLa cells assessed as increase in c-Jun phosphorylation at 5 to 80 uM measured after 3 hrs by Western blot analysis; assay type: cell-based; details: dose 5-80 µM; outline: as §3
HeLa [19] = assay: Induction of apoptosis in human HeLa cells assessed as viable cells at 10 uM measured after 3 hrs by Annexin V-FITC/propidium iodide staining based flow cytometry (reference value: 91.43%); assay type: functional; details: read-out: Activity
HeLa [20] = assay: Induction of apoptosis in human HeLa cells assessed as late apoptotic cells at 20 uM measured after 3 hrs by Annexin V-FITC/propidium iodide staining based flow cytometry (reference value: 3.59%); assay type: functional
[21] = molecular target: Glutathione S-transferase P (Homo sapiens) (UniProt P09211); assay: Induction of GSTP1 degradation in human HeLa cells assessed as reduction in total JNK expression at 20 to 80 uM measured after 3 hrs by Western blot analysis; assay type: cell-based; details: dose 20-80 µM; outline: as §3
HeLa [22] = assay: Induction of apoptosis in human HeLa cells assessed as early apoptotic cells at 10 uM measured after 3 hrs by Annexin V-FITC/propidium iodide staining based flow cytometry (reference value: 4.37%); assay type: functional
HeLa [23] = assay: Induction of apoptosis in human HeLa cells assessed as late apoptotic cells at 10 uM measured after 3 hrs by Annexin V-FITC/propidium iodide staining based flow cytometry (reference value: 3.59%); assay type: functional
HeLa [24] = assay: Induction of apoptosis in human HeLa cells assessed as early apoptotic cells at 20 uM measured after 3 hrs by Annexin V-FITC/propidium iodide staining based flow cytometry (reference value: 4.37%); assay type: functional
[25] = molecular target: Glutathione S-transferase P (Homo sapiens) (UniProt P09211); assay: Induction of GSTP1 degradation in human HeLa cells measured after 3 hrs by Western blot analysis; assay type: cell-based; outline: as §1
[26] = molecular target: Glutathione S-transferase P (Homo sapiens) (UniProt P09211); assay: Induction of GSTP1 degradation in human HeLa cells at 80 uM measured after 3 hrs in presence of ubiquitin activating enzyme E1 inhibitor PYR-41 by Western blot analysis; assay type: cell-based
Outline: (§4)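 HeLa cells cotreated with test compound plus bortezomib (20S proteasome inhibitor), PYR-41 (E1 ubiquitin-activating enzyme inhibitor) or bafilomycin A1 (V-ATPase inhibitor, blocks autophagosome–lysosome fusion). GSTP in total cell lysates then detected by Western blot with specific antibodies. Representative of three independent experiments.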

[27] = molecular target: Glutathione S-transferase P (Homo sapiens) (UniProt P09211); assay: Induction of GSTP1 degradation in human HeLa cells at 40 uM measured after 3 hrs by Western blot analysis relative to control; assay type: cell-based; outline: as §1
[28] = molecular target: Glutathione S-transferase P (Homo sapiens) (UniProt P09211); assay: Induction of GSTP1 degradation in human A549 cells at 5 to 80 uM measured after 3 hrs by Western blot analysis; assay type: cell-based; details: dose 5-80 µM; outline: as §1
HeLa [29] = assay: Induction of apoptosis in human HeLa cells assessed as necrotic cells at 10 uM measured after 3 hrs by Annexin V-FITC/propidium iodide staining based flow cytometry (reference value: 0.61%); assay type: functional
HeLa [30] = assay: Induction of apoptosis in human HeLa cells assessed as necrotic cells at 20 uM measured after 3 hrs by Annexin V-FITC/propidium iodide staining based flow cytometry (reference value: 0.61%); assay type: functional
[31] = molecular target: Glutathione S-transferase P (Homo sapiens) (UniProt P09211); assay: Induction of GSTP1 degradation in human HeLa cells at 80 uM measured after 3 hrs in presence of vacuolar type H (+)-ATPase inhibitor bafilomycin A1 by Western blot analysis; assay type: cell-based; outline: as §4
[32] = molecular target: Glutathione S-transferase P (Homo sapiens) (UniProt P09211); assay: Induction of GSTP1 degradation in human HeLa cells at 80 uM measured after 3 hrs in presence of 20S proteasome inhibitor bortezomib by Western blot analysis; assay type: cell-based; outline: as §4
HeLa [33] = assay: Induction of apoptosis in human HeLa cells assessed as late apoptotic cells at 40 uM measured after 3 hrs by Annexin V-FITC/propidium iodide staining based flow cytometry (reference value: 3.59%); assay type: functional
[34] = molecular target: Glutathione S-transferase P (Homo sapiens) (UniProt P09211); assay: Induction of GSTP1 degradation in human HT-1080 cells at 5 to 80 uM measured after 3 hrs by Western blot analysis; assay type: cell-based; details: dose 5-80 µM; outline: as §1
HeLa [35] = assay: Induction of apoptosis in human HeLa cells assessed as viable cells at 20 uM measured after 3 hrs by Annexin V-FITC/propidium iodide staining based flow cytometry (reference value: 91.43%); assay type: functional; details: read-out: Activity
HeLa [36] = assay: Induction of reactive oxygen species generation in human HeLa cells measured after 3 hrs by DCFH-DA staining based fluorescence laser confocal microscopic analysis; assay type: functional, cell-based; details: dose 5-80 µM; outline: as §2

Chain of Glutathione S-transferase P (Homo sapiens) (P09211 2-210 limits assumed): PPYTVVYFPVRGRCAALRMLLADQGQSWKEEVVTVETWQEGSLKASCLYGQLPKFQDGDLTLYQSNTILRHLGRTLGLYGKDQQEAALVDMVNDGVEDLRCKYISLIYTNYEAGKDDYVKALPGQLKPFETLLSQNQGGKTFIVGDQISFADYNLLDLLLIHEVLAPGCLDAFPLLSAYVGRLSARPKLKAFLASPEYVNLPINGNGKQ

## C=C(CC)C(=O)c1ccc(OCC(=O)NC23CC4CC(CC(C4)C2)C3)c(Cl)c1Cl
[1]
  inhibition: Active
[2]
  Activity: Active

## C=C(CC)C(=O)c1ccc(OCC(=O)NCCNC(=O)OC(C)(C)C)c(Cl)c1Cl
[3]
  Activity: inactive
[4]
  Activity: inactive
[5]
  Activity: inactive

## C=C(CC)C(=O)c1ccc(OCC(=O)NCCCCCCNC(=O)OC(C)(C)C)c(Cl)c1Cl
[6]
  Activity: Active

## C=C(CC)C(=O)c1ccc(OCC(=O)OCCOC23CC4CC(CC(C4)C2)C3)c(Cl)c1Cl
[1]
  inhibition: Active
[2]
  Activity: inactive

## C=C(CC)C(=O)c1ccc(OCC(=O)OCCOCCOCCOC23CC4CC(CC(C4)C2)C3)c(Cl)c1Cl
[1]
  inhibition: Active
[2]
  Activity: inactive

## C=C(CC)C(=O)c1ccc(OCC(=O)O)c(Cl)c1Cl [ETHACRYNIC ACID]
HeLa [7]
  Activity: inactive
HeLa [8]
  Activity: 3.67%
HeLa [9]
  viability at 80 µM: 84.3%
HeLa [10]
  Activity: 10.3%
HeLa [11]
  Activity: 1.72%

## C=C(CC)C(=O)c1ccc(OCC(=O)OCCOCCOCCOCCOC23CC4CC(CC(C4)C2)C3)c(Cl)c1Cl
[1]
  inhibition: Active
[2]
  Activity: inactive

## C=C(CC)C(=O)c1ccc(OCC(=O)NCCCCNC(=O)CC23CC4CC(CC(C4)C2)C3)c(Cl)c1Cl
HeLa [12]
  Activity: Dose-dependent effect
[13]
  Activity: Active
HeLa [14]
  Activity: 19.7%
HeLa [15]
  viability at 40 µM: 45%
[1]
  inhibition: Active
HeLa [16]
  Activity: 0.75%
[17]
  Activity: Dose-dependent effect
[18]
  Activity: Active
HeLa [19]
  viability at 10 µM: 92.5%
HeLa [20]
  Activity: 26.61%
[2]
  Activity: Active
[21]
  Activity: Active
HeLa [22]
  Activity: 3.28%
HeLa [8]
  Activity: 18.03%
HeLa [23]
  Activity: 3.7%
HeLa [24]
  Activity: 15.48%
[25]
  Activity: Dose-dependent effect
[26]
  Activity: inactive
[27]
  Activity: 80%
[28]
  Activity: Active
HeLa [29]
  Activity: 0.49%
HeLa [30]
  Activity: 0.93%
[31]
  Activity: inactive
[32]
  Activity: inactive
HeLa [33]
  Activity: 34.59%
HeLa [9]
  viability at 80 µM: 20.5%
[34]
  Activity: Active
HeLa [10]
  Activity: 61.27%
HeLa [35]
  viability at 20 µM: 57%
HeLa [11]
  Activity: 0.23%
HeLa [36]
  Activity: Dose-dependent effect

## C=C(CC)C(=O)c1ccc(OCC(=O)OCCOCCOC23CC4CC(CC(C4)C2)C3)c(Cl)c1Cl
[1]
  inhibition: Active
[2]
  Activity: inactive

## C=C(CC)C(=O)c1ccc(OCC(=O)NCCCCCCNC(=O)CC23CC4CC(CC(C4)C2)C3)c(Cl)c1Cl
[1]
  inhibition: Active
[2]
  Activity: Active

## C=C(CC)C(=O)c1ccc(OCC(=O)NCCNC(=O)CC23CC4CC(CC(C4)C2)C3)c(Cl)c1Cl
[1]
  inhibition: Active
[2]
  Activity: Active
